Screening results (PubChem)
This excerpt belongs to a sample that is enriched for hits.
CHOP UPR activ: activators of apoptotic arm of unfolded protein response (CHOP); CHO-CHOP luciferase reporter, UPR activation, luminescence; percent of tunicamycin response over DMSO baseline; activation, % at 10 µM; hit rate 0.34% among 330,000;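 active = at 10 µM dose, activation of 40% or more, normalized to positive control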;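 note: 100% = tunicamycin at 10 µg/mL and 0% = DMSO alone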
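Material: CHO-CHOP cells, stable luciferase reporter of PERK-eIF2a-CHOP signalling; quantity: 500 reporter cells seeded per well; buffer or medium: F12 medium containing 10% fetal bovine serum; compound: one dose, 10 µM in 0.5% DMSO; incubation: 6 h compound treatment, 37 °C; measured by: Steady-Glo luciferase luminescence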
XBP1 UPR activ: adaptive UPR (XBP1) activation; hit rate 0.33% among 330,000; CHO-XBP1 luciferase reporter, IRE1-XBP1 UPR activation, luminescence; percent of tunicamycin response, DMSO as zero; AID 463104; activation, % at 20 µM;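 active = versus positive control, 20 µM dose yields 30% or more activation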;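 note: 100% = tunicamycin at 10 µg/mL and 0% = DMSO only wells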
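Material – CHO cell line with stable XBP1 luciferase reporter · Buffer or medium – F12 plus 10% FBS · Compound – single point, 20 µM final compound, 1% DMSO · Schedule – 16-18 h cell attachment at 37 °C, then 6 h compound exposure · Signal – Steady-Glo luminescence read · Benchmarks – high control tunicamycin 10 µg/mL final, low control DMSO vehicle only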
FXN GAA850 act: increases GAA850 frataxin promoter reporter activity; HEK293 lucGAA850 FXN promoter luciferase reporter, 24 h; percent of 10 µM SAHA response; activation, % at 6 µM; hit rate 0.56% among 360,000;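 active = activation above the average of all compounds screened plus 3 SD, cutoff fixed separately per campaign, cut at about 7.5% in these data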;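 note: 0% = DMSO wells and 100% = 10 µM SAHA wells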
CHOP inhibitor: blocks CHOP induction under ER stress | CHO-K1 CHOP-promoter luciferase, tunicamycin-induced, 15-18 h | inhibition, % at 10 µM | hit rate 3.8% among 220,000 | AID 2732;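 active = compounds that reduced the stress-induced luciferase reporter signal by more than about 70% of percent inhibition, limit read from the data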;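 note: 0% = tunicamycin plus vehicle and 100% = wells without tunicamycin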
The depositor's hits bear a star; / = no result shown.

SMILES	CHOP UPR activ	XBP1 UPR activ	FXN GAA850 act	CHOP inhibitor
Cn1nnnc1N=N/C(=N/Nc1ccccc1)c1ccccc1	6	5	-11	70*
Cc1cccc(NC(c2ccc(C)s2)c2ccc3ccc(C)nc3c2O)n1 (centres undefined)	93*	2	-1	24
CCOc1cc(-c2nc(-c3ccccc3OC)no2)cc(OCC)c1OCC	-1	1	-1	76*
CCOC(=O)c1c(CC(C)C)csc1NC(C)=O	0	1	4	56
O=C(NCc1ccc2c(c1)OCO2)Nc1cccc2ccccc12	2	-2	0	86*
Clc1ccc(CN2C3=NCCN3c3ccccc32)cc1	-1	0	-2	71*
CC(C)NC(=O)Nc1nnc([C@H]2C[C@H](O)[C@@H](CO)O2)s1	/	/	-2	/
CCCCCCCCCCCCCCCCCC(=O)NCC(COP(=O)([O-])OCC[N+](C)(C)C)OCC (centres undefined)	/	/	/	-18
O=C(Nc1cccc(Cl)c1)c1csc([C@@H]2O[C@H](CO)[C@H](O)[C@H](O)[C@H]2O)n1	/	/	0	/
CCCC(=O)N1CCC1(C)C(=O)NS(=O)(=O)c1cc2c(cc1C)CCCS2(=O)=O (centres undefined)	/	/	-2	/
O=C1c2ccccc2C(=O)C1c1ccc2ccccc2n1	-8	-4	0	92*
Cc1cc(Cl)ccc1OCC(=O)n1cc(C(=O)c2cc(Cl)ccc2O)cn1	-1	-2	/	77*
COCCNC(=O)C1(C)CCCN(C(=O)c2ccccc2C(F)(F)F)C1 (centres undefined)	/	/	-1	/
COc1cc(/C=C/C(=O)OCC(=O)NCCC2=CCCCC2)ccc1O	-3	1	0	14
COc1cc([N+](=O)[O-])ccc1NC(=O)Nc1nc2c(s1)CCCC2	0	2	2	73*
CC(C)CCNC(=O)c1cn(CC(C)C)c(=O)c2c1c1ccccc1n2C	1	1	0	/
CC(C)C(N)c1csc(NC(=O)Nc2cccc(Cl)c2)n1 (centres undefined)	/	/	-2	/
COc1ccc(Nc2nc(N)c([N+](=O)[O-])c(NCc3ccccc3)n2)cc1	3	8	6	15
Cc1c(CCC(C)C)c(=O)n2c([nH]c3ccccc32)c1C#N	0	2	-1	96*
Cc1nc(N2CCN(C)CC2)c2sc(=S)n(C)c2n1	-1	2	2	74*
Cc1cc(OCCOc2cccc3cccnc23)cc(C)c1Cl	0	1	0	75*
CC1CC(C)CN(CCOc2ccccc2-c2ccccc2)C1 (centres undefined)	2	1	-1	93*
COc1ccc(-c2nc(Cn3c(SCc4ccc(C)cc4)nc4ccncc43)c(C)o2)cc1OC	15	4	3	31
Cc1ccc(NC(=O)c2cc3ccccc3o2)cc1S(=O)(=O)N(C)C	/	/	6	6
COc1ccc(CN2CCC[C@]3(N[C@H](c4ccccc4)[C@@H]4C(=O)N(Cc5ccccc5)C(=O)[C@@H]43)C2=O)cc1	/	/	-5	/
SMILES	CHOP UPR activ	XBP1 UPR activ	FXN GAA850 act	CHOP inhibitor
S=C(c1ccc(-c2ccccc2Cl)o1)N1CCOCC1	4	3	4	71*
O=c1cc(-c2ccccc2)nc(SCc2ccccc2F)[nH]1	-1	-3	1	-2
Cc1ccc(-c2cc(C(F)F)n3ncc(C(=O)Nc4c(C)nn(Cc5c(Cl)cccc5Cl)c4C)c3n2)cc1	23	28	-1	91*
CCCCCc1cc(=O)oc2c(C(CCN3CCCC3)c3cc(OC)c(OC)c(OC)c3)c(OC)cc(OC)c12 (centres undefined)	9	2	-3	44
COc1ccc(C(=O)N=c2sc3c(C)ccc(OC)c3n2C)cc1OC	6	13	6	-15
CCNc1nc(SCC(=O)Nc2ccccc2)nc(N2CCOCC2)n1	1	5	-1	/
C/C=C/C(=O)Nc1nnc(-c2ccccc2C)s1	7	0	4	85*
CC(=O)Oc1ccc2c(c1)C(=O)CCCCCC(=O)O2	/	/	2	/
O=C1Nc2ccc(Br)cc2/C1=C/C1CC=CCC1 (centres undefined)	2	-2	4	95*
Cc1ccc2oc(NC3=NC4(CCCC4)C4=C(CCCC4=O)N3)nc2c1	/	/	0	/
Cc1ccc(N2C(=O)c3cccc4c([N+](=O)[O-])ccc(c34)C2=O)c2cccnc12	-3	-4	-4	95*
CC(C)Cn1c(N)c(C(=O)CSc2cc(Cl)ccc2Cl)c(=O)n(C)c1=O	5	4	/	96*
CC(N)c1csc(Nc2ncccn2)n1 (centres undefined)	/	/	1	/
O=C(COC(=O)c1cn(-c2ccccc2)nc1-c1ccccc1)Nc1ncc(Cl)cc1Cl	-1	-4	0	77*
O=C(NC(Sc1ccc(Cl)cc1)C(=O)O)c1ccccc1 (centres undefined)	/	/	-1	/
Cc1cc(Br)ccc1OCC(=O)N(Cc1nc(-c2ccccc2)no1)C(C)C	1	1	0	95*
CC1(C)Cc2c(c(-c3ccco3)nc3sc4c(NCC5CCCO5)ncnc4c23)CO1 (centres undefined)	1	16	4	95*
CCc1cccc(NC(=O)CCS(=O)(=O)c2cccc3nonc23)c1	-1	0	4	83*
Cc1nc(NC(=O)/C=C/c2ccccc2)sc1C(=O)NCCO	2	0	2	10
Cc1c(Cl)cccc1NC(=O)NC1CCCCC1	2	-1	1	78*
COc1ccccc1NC(=O)c1nnn(CC(=O)Nc2cccc(SC)c2)c1N	-3	-1	-2	70*
CC(O)CNc1nc2sc3c(c2c(=O)n1CCc1ccccc1)CCCCC3 (centres undefined)	4	2	7	91*
CCCN(CCC)C1Sc2ccc(C(=O)OC)cc2NC1=O (centres undefined)	0	-2	-1	82*
Cc1nc(NC(=O)c2cc3c(s2)CCCCC3)sc1C(=O)N(C)C	3	10	4	10
O=C(Nc1ccsc1C(=O)NC1CCCCC1)c1ccc(F)cc1	0	4	0	70*
O=C(Cn1nnc(-c2ccccc2Cl)n1)N/N=C/c1ccc(-c2cccc(Cl)c2)o1	0	-2	1	74*
c1ccc2c(c1)Sc1cnccc1N2CC1CO1 (centres undefined)	/	/	1	/
O=C(Oc1cccc2c(O)cccc12)c1ccccc1	6	11	2	106*
O=C(C[C@@H]1C[C@H]2c3cc(NC(=O)C4CCC4)ccc3O[C@H]2[C@@H](CO)O1)NCc1ccc(-c2ccccc2)cc1	/	/	-3	/
